Laboratory results reported in ChEMBL document CHEMBL5120974, “Antitubercular Activity of Novel 2-(Quinoline-4-yloxy)acetamides with Improved Drug-Like Properties” (ACS Med Chem Lett, 2022).
Values after ≈ are worked out from the molar mass of the structure shown.

Key:
Format in all cases: functional
[1] = tested on: Mycobacterium tuberculosis; assay: Antitubercular activity against Multidrug-resistant Mycobacterium tuberculosis clinical isolate PT2 assessed as bacterial growth inhibition incubated for 7 days by resazurin dye based assay; conditions: PT2, 168 h, time 7 day
[2] = tested on: Mycobacterium tuberculosis; assay: Antitubercular activity against Multidrug-resistant Mycobacterium tuberculosis clinical isolate PT12 assessed as bacterial growth inhibition incubated for 7 days by resazurin dye based assay; conditions: PT12, 168 h, time 7 day
[3] = tested on: Mycobacterium tuberculosis; assay: Antitubercular activity against Multidrug-resistant Mycobacterium tuberculosis clinical isolate PT20 assessed as bacterial growth inhibition incubated for 7 days by resazurin dye based assay; conditions: PT20, 168 h, time 7 day
[4] = tested on: Mycobacterium tuberculosis; assay: Antitubercular activity against Multidrug-resistant Mycobacterium tuberculosis qcrB-T313A mutant assessed as bacterial growth inhibition incubated for 7 days by resazurin dye based assay; conditions: time 7 day
Outline: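 MIC measured against a spontaneous mutant selected for resistance to 2-(quinolin-4-yloxy)acetamides, with a fully sequenced genome and a single qcrB change (ACC to GCC at nucleotide 937, T313A substitution).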

Compound | MIC [1] | MIC [2] | MIC [3] | MIC [4]
COc1ccc2nc(C)cc(OCC(=O)Nc3ccc(N4CCCCC4)cc3)c2c1 | < 0.04 µM | 0.19 µM (≈ 0.077 µg/mL) | < 0.04 µM | >24.7 µM
CCc1cc(OCC(=O)Nc2ccc(N3CCCCC3)cc2)c2cc(OC)ccc2n1 | < 0.04 µM | 0.19 µM (≈ 0.0797 µg/mL) | < 0.04 µM | >23.8 µM
NNC(=O)c1ccncc1 [ISONIAZID] |  | 146 µM (≈ 20 µg/mL) |  | 2.3 µM (≈ 0.315 µg/mL)
CO[C@H]1/C=C/O[C@@]2(C)Oc3c(C)c(O)c4c(O)c(c(/C=N/N5CCN(C)CC5)c(O)c4c3C2=O)NC(=O)/C(C)=C\C=C\[C@H](C)[C@H](O)[C@@H](C)[C@@H](O)[C@@H](C)[C@H](OC(C)=O)[C@@H]1C [RIFAMPIN] | > 48.6 µM | > 48.6 µM | > 48.6 µM | 
